In ChEMBL document CHEMBL4130550, “Antiproliferative Dimeric Aporphinoid Alkaloids from the Roots of Thalictrum cultratum” (J Nat Prod, 2017):
Calls of active or inactive are those of the source. No cut-off for these calls is given here.

Experiments:
[1] = test system: HL-60; test: Induction of apoptosis in human HL60 cells assessed as live cells at 1.5 uM after 24 hrs by Annexin-V-APC/7-AAD staining based flow cytometric method (reference value: 95.31%); assay type: functional
Method in brief: (§1)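 HL-60 are seeded overnight in six-well plates, then treated in triplicate with 0.06, 0.3 or 1.5 μM, or untreated, for 24 h. Cells are washed in PBS and taken up in annexin V binding buffer. Annexin V-APC is added for 15 min in the dark at 25 °C, and 7-AAD just before flow cytometry. Early apoptosis is annexin V-APC only; late apoptosis is annexin V-APC/7-AAD.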

[2] = test system: HL-60; test: Induction of mitochondrial membrane potential loss in human HL60 cells assessed as collapse of the mitochondrial membrane potential at 1.5 uM after 24 hrs by JC1 staining based flow cytometric method (reference value: 0.58%); assay type: functional
[3] = test system: HL-60; test: Induction of mitochondrial membrane potential loss in human HL60 cells assessed as intact mitochondrial membrane potential at 0.3 uM after 24 hrs by JC1 staining based flow cytometric method (reference value: 99.42%); assay type: functional
[4] = test system: HL-60; test: Cell cycle arrest in human HL60 cells assessed as accumulation at G2 phase at 0.06 uM after 24 hrs by propidium iodide staining based flow cytometric method (reference value: 30.93%); assay type: functional
[5] = test system: HL-60; test: Induction of apoptosis in human HL60 cells assessed as early apoptotic cells at 1.5 uM after 24 hrs by Annexin-V-FITC/propidium iodide staining based flow cytometric method (reference value: 2.8%); assay type: functional
[6] = test system: HL-60; test: Induction of apoptosis in human HL60 cells assessed as late apoptotic cells at 1.5 uM after 48 hrs by Annexin-V-FITC/propidium iodide staining based flow cytometric method (reference value: 2.53%); assay type: functional
[7] = test system: HL-60; test: Induction of apoptosis in human HL60 cells assessed as early apoptotic cells at 1.5 uM after 24 hrs by Annexin-V-APC/7-AAD staining based flow cytometric method (reference value: 2.26%); assay type: functional; method in brief: as §1
[8] = test system: HL-60; test: Induction of mitochondrial membrane potential loss in human HL60 cells assessed as collapse of the mitochondrial membrane potential at 0.3 uM after 24 hrs by JC1 staining based flow cytometric method (reference value: 0.58%); assay type: functional
[9] = test system: HL-60; test: Induction of apoptosis in human HL60 cells assessed as early apoptotic cells at 0.06 uM after 24 hrs by Annexin-V-APC/7-AAD staining based flow cytometric method (reference value: 2.26%); assay type: functional; method in brief: as §1
[10] = test system: HL-60; test: Induction of apoptosis in human HL60 cells assessed as live cells at 0.06 uM after 24 hrs by Annexin-V-APC/7-AAD staining based flow cytometric method (reference value: 95.31%); assay type: functional; method in brief: as §1
[11] = test system: HL-60; test: Induction of apoptosis in human HL60 cells assessed as early apoptotic cells at 0.3 uM after 24 hrs by Annexin-V-APC/7-AAD staining based flow cytometric method (reference value: 2.26%); assay type: functional; method in brief: as §1
[12] = test system: HL-60; test: Cell cycle arrest in human HL60 cells assessed as accumulation at G1 phase at 0.06 uM after 24 hrs by propidium iodide staining based flow cytometric method (reference value: 43.32%); assay type: functional
[13] = test system: HL-60; test: Induction of apoptosis in human HL60 cells assessed as necrotic cells at 1.5 uM after 48 hrs by Annexin-V-FITC/propidium iodide staining based flow cytometric method (reference value: 0.47%); assay type: functional
[14] = test system: HL-60; test: Induction of apoptosis in human HL60 cells assessed as live cells at 0.3 uM after 24 hrs by Annexin-V-APC/7-AAD staining based flow cytometric method (reference value: 95.31%); assay type: functional; method in brief: as §1
[15] = test system: HL-60; test: Cell cycle arrest in human HL60 cells assessed as accumulation at G1 phase at 0.3 uM after 24 hrs by propidium iodide staining based flow cytometric method (reference value: 43.32%); assay type: functional
[16] = test system: HL-60; test: Induction of apoptosis in human HL60 cells assessed as necrotic cells at 1.5 uM after 72 hrs by Annexin-V-FITC/propidium iodide staining based flow cytometric method (reference value: 0.47%); assay type: functional
[17] = test system: HL-60; test: Induction of mitochondrial membrane potential loss in human HL60 cells assessed as intact mitochondrial membrane potential at 1.5 uM after 24 hrs by JC1 staining based flow cytometric method (reference value: 99.42%); assay type: functional
[18] = test system: HL-60; test: Induction of apoptosis in human HL60 cells assessed as early apoptotic cells at 1.5 uM after 72 hrs by Annexin-V-FITC/propidium iodide staining based flow cytometric method (reference value: 2.8%); assay type: functional
[19] = test system: PC-3; test: Antiproliferative activity against human PC3 cells by MTT assay; assay type: functional, cell-based
Method in brief: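 PC-3 (ATCC) in supplemented RPMI-1640 with 10% FBS at 37 °C, 5% CO2. Log-phase cells get graded concentrations in triplicate. MTT (5 mg/mL solution) is added for a further 4 h, then dissolved in DMSO and read at 490 nm. IC50 is from the average of three parallel experiments. Negative reference is 0.1% DMSO.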

[20] = test system: HL-60; test: Induction of mitochondrial membrane potential loss in human HL60 cells after 24 hrs by JC1 staining based flow cytometric method; assay type: functional, cell-based
[21] = test system: HL-60; test: Cell cycle arrest in human HL60 cells assessed as accumulation at S phase at 1.5 uM after 24 hrs by propidium iodide staining based flow cytometric method (reference value: 25.75%); assay type: functional
[22] = test system: HL-60; test: Induction of mitochondrial membrane potential loss in human HL60 cells assessed as collapse of the mitochondrial membrane potential at 0.06 uM after 24 hrs by JC1 staining based flow cytometric method (reference value: 0.58%); assay type: functional
[23] = test system: HL-60; test: Cell cycle arrest in human HL60 cells assessed as accumulation at S phase at 0.06 uM after 24 hrs by propidium iodide staining based flow cytometric method (reference value: 25.75%); assay type: functional
[24] = test system: HL-60; test: Induction of apoptosis in human HL60 cells assessed as late apoptotic cells at 1.5 uM after 24 hrs by Annexin-V-APC/7-AAD staining based flow cytometric method (reference value: 1.99%); assay type: functional; method in brief: as §1
[25] = test system: HL-60; test: Induction of morphological changes in human HL60 cells assessed as chromatin condensation at 0.06 to 1.5 uM after 24 hrs by Hoechst 33258 staining based fluorescence microscopic analysis; assay type: functional, cell-based
[26] = test system: HL-60; test: Induction of apoptosis in human HL60 cells assessed as late apoptotic cells at 0.06 uM after 24 hrs by Annexin-V-APC/7-AAD staining based flow cytometric method (reference value: 1.99%); assay type: functional; method in brief: as §1
[27] = test system: HL-60; test: Induction of apoptosis in human HL60 cells assessed as necrotic cells at 0.06 uM after 24 hrs by Annexin-V-APC/7-AAD staining based flow cytometric method (reference value: 0.44%); assay type: functional; method in brief: as §1
[28] = test system: HL-60; test: Induction of apoptosis in human HL60 cells assessed as necrotic cells at 1.5 uM after 24 hrs by Annexin-V-APC/7-AAD staining based flow cytometric method (reference value: 0.44%); assay type: functional; method in brief: as §1
[29] = test system: HL-60; test: Cell cycle arrest in human HL60 cells assessed as accumulation at G2 phase at 1.5 uM after 24 hrs by propidium iodide staining based flow cytometric method (reference value: 30.93%); assay type: functional
[30] = test system: HL-60; test: Induction of apoptosis in human HL60 cells assessed as live cells at 1.5 uM after 24 hrs by Annexin-V-FITC/propidium iodide staining based flow cytometric method (reference value: 94.19%); assay type: functional

IC50 [19]: 5.59 µM
Compound: COc1cc2c(c(Oc3ccc(C[C@H]4c5cc(OC)c6c(c5CCN4C)OCO6)cc3)c1OC)C[C@H]1c3c(c(OC)c(OC)c(OC)c3-2)CCN1C
Activity [1]: 35.77%
Activity [2]: 59.1%
Activity [3]: 66.5%
Activity [4]: 24.33%
Activity [5]: 14.79%
Activity [6]: 17.69%
Activity [7]: 9%
Activity [8]: 33.5%
Activity [9]: 8.57%
Activity [10]: 79.49%
Activity [11]: 22.76%
Activity [12]: 44.01%
Activity [13]: 0.57%
Activity [14]: 69.73%
Activity [15]: 36.01%
Activity [16]: 0.79%
Activity [17]: 40.9%
Activity [18]: 31.46%
Activity [20]: Dose-dependent effect
Activity [21]: 48.45%
Activity [22]: 24.1%
Activity [23]: 31.66%
Activity [24]: 47.95%
Activity [25]: Active
Activity [26]: 8.18%
Activity [27]: 3.77%
Activity [28]: 7.28%
Activity [29]: 18.53%
Activity [30]: 76.15%
